High-throughput results deposited in PubChem BioAssay by Broad Institute.
T cruzi growth-1 – T. cruzi intracellular proliferation inhibitors, primary screen, cell-based, beta-gal Tulahuen parasites, NIH3T3 host, luminescence | AID 624255, 2012 | 77,000 compounds, 5.9% hits | T. cruzi beta-gal in NIH3T3, GalScreen luminescence, 90 h | inhibition, % at 8.34 µM;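 active = mean inhibition above about 93%, with at least 55% of replicates each passing it, limit read from the data, passing the limit was not always enough; inconclusive = only one of those two conditions holds; inactive = neither condition holds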
IDH1 mut inh – inhibitors of IDH1 R132H reductase, primary screen, biochemical, plate reader, single point. Isocitrate dehydrogenase [NADP] cytoplasmic (Homo sapiens), O75874. diaphorase/resazurin fluorescence, 60 min. inhibition, % at 10 µM. 70,000 compounds, 0.18% hits. AID 624101, 2012; in the data active = inhibition above about 34%; inconclusive = no clear call, values can overlap the other calls; inactive = below about 11%;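 also: 0% = DMSO and 100% = no enzyme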
KDM4C inh – inhibitors of GASC-1 (KDM4C) histone demethylase, primary screen, biochemical, single concentration HTS | 96,000 compounds, 0.15% hits | GST-KDM4C 2-372, H3K9me3 peptide, LANCE TR-FRET | inhibition, % at 12.5 µM | Lysine-specific demethylase 4C (Homo sapiens), Q9H3R0 | AID 720574, 2013;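 active = mean replicate inhibition above about 25%, with at least 55% of replicates also reaching it, limit read from the data, passing the limit was not always enough; inconclusive = only one of those two conditions met; inactive = neither condition met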
Target sequence (Q9H3R0 2-372 limits assumed): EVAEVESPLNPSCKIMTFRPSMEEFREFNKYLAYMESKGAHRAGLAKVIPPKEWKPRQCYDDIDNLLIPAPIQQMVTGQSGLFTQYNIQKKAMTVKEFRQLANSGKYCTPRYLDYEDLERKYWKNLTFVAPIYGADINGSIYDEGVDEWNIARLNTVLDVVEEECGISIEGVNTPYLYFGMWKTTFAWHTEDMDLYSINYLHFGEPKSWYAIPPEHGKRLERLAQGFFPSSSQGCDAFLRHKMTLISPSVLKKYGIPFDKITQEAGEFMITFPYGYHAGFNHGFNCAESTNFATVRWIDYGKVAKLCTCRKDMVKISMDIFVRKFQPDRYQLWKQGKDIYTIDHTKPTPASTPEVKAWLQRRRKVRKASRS
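System – N-terminal GST-fused human GASC-1 (KDM4C) fragment, residues 2-372 · Input – enzyme final amount 10 nM · Technique – LANCE TR-FRET, Eu antibody, ULight-streptavidin, EDTA, ex 340 nm, em 618/671 nm · Medium – HEPES buffer, pH 7.5, plus ascorbate · Incubation – enzyme reaction 30 min, then detection 60 min, both room temperature · Reagent – H3K9me3 peptide with Fe(II)/2OG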
T cruzi growth-2 – T. cruzi intracellular proliferation inhibitors, confirmation, cell-based, NIH3T3 host, beta-gal parasite, luminescence, cherry-pick; shares compounds with T cruzi growth-1; 5,600 compounds, 72% hits; inhibition, % at 8.35 µM; T. cruzi beta-gal in NIH3T3, GalScreen luminescence, 90 h;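 active = mean replicate inhibition above about 95% and at least 55% of replicates individually reaching it, limit read from the data; inconclusive = only one of the two criteria is met; inactive = neither criterion is met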
T cruzi growth-3 – inhibitors of intracellular T. cruzi replication, confirmation, NIH3T3 host cells, beta-gal parasites, cherry-pick, set 2; shares compounds with T cruzi growth-1; T. cruzi beta-gal in NIH3T3, GalScreen luminescence, 90 h; inhibition, % at 2.09 µM; 5,600 compounds, 21% hits; AID 651740, 2012;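 active = mean inhibition above about 95%, with at least 55% of replicates also reaching it, limit read from the data; inconclusive = meets just one of the two conditions; inactive = meets neither condition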;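 also: plate controls were neutral control median for no effect and positive control median for full effect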
NIH3T3 tox – cytotoxicity in mouse NIH/3T3 fibroblasts, confirmation, cytotoxicity control for T. cruzi proliferation inhibitor project, cell-based, cherry-pick, single point; AID 651742, 2012; 5,600 compounds, 14% hits; NIH/3T3 viability, CellTiter-Glo ATP luminescence, 90 h; shares compounds with T cruzi growth-1; cytotoxicity (signal decrease), % at 8.35 µM;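 active = mean signal decrease across replicates above about 35% based on untreated-well scatter, with enough replicates individually passing, limit read from the data; inconclusive = no rule stated though some were filed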;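 also: 0% = median of neutral control wells and 100% = median of positive control wells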
3T3 cytotox 2 – NIH/3T3 fibroblast cytotoxicity, confirmation, cytotoxicity control, cell-based, cherry-pick, single point, set 2; 5,600 compounds, 56% hits; shares compounds with T cruzi growth-1; NIH/3T3 viability, CellTiter-Glo ATP luminescence, 90 h; inhibition, % at 24.9 µM;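 active = mean loss of cell viability signal at or above a set limit, and enough replicates individually reaching it; inconclusive = meets only the mean limit or only the replicate share; inactive = meets neither condition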;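 also: 0% = median of neutral control wells and 100% = median of positive control wells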
* marks the source's active call; other numbers are inactive results; ? = inconclusive; . = no result given. Only a selection was taken, and hits are over-represented in it overall.

SMILES	T cruzi growth-1	IDH1 mut inh	KDM4C inh	T cruzi growth-2	T cruzi growth-3	NIH3T3 tox	3T3 cytotox 2
C[C@@H]1CCCCO[C@@H](CN(C)C(=O)C2CCCCC2)[C@H](C)CN([C@H](C)CO)C(=O)c2cc(NC(=O)Nc3ccc(C(F)(F)F)cc3)ccc2O1	100.0	0.7	-1.8	.	.	.	.
COc1ccc(C(O)CNC(=O)/C=C/c2ccccc2)cc1 (centres undefined)	.	0.4	.	.	.	.	.
COCC#Cc1ccc2c(c1)O[C@@H](CN(C)Cc1ccncc1)[C@@H](C)CN([C@H](C)CO)S2(=O)=O	?	-0.3	-0.6	105.5*	71.6	10.3	7.6
CN(C)CC#Cc1ccc([C@@H]2[C@H](CO)N3C(=O)CN(C(=O)c4ccc(F)cc4)C[C@@H]23)cc1	.	.	3.7	.	.	.	.
C[C@@H]1CCCCO[C@@H](CN(C)C(=O)C2CCCCC2)[C@@H](C)CN([C@H](C)CO)C(=O)c2cc(NC(=O)Nc3ccccc3)ccc2O1	67.2	0.8	0.0	.	.	.	.
C[C@H](CO)N1C[C@H](C)[C@@H](CN(C)S(=O)(=O)c2cccs2)Oc2c(NC(=O)Nc3ccc(C(F)(F)F)cc3)cccc2C1=O	103.6*	0.8	-1.8	82.4	19.8	10.7	57.3*
CC(C)CC#Cc1ccc2c(c1)O[C@@H](CN(C)C(=O)Cc1ccccc1)[C@H](C)CN([C@H](C)CO)S2(=O)=O	129.2*	-1.4	1.6	105.4*	99.5*	-12.3	106.8*
CC(C)NC(=O)Nc1ccc2c(c1)C(=O)N([C@H](C)CO)C[C@@H](C)[C@@H](CN(C)Cc1ccccc1)OCCCC[C@@H](C)O2	35.6	2.8	4.7	.	.	.	.
C[C@@H]1CN([C@@H](C)CO)S(=O)(=O)c2ccc(-c3ccncc3)cc2O[C@@H]1CN(C)Cc1ccccn1	85.5	2.0	-0.4	.	.	.	.
C[C@@H]1CN([C@@H](C)CO)C(=O)c2cc(NC(=O)NC3CCCCC3)ccc2O[C@H]1CN(C)Cc1ccc(-c2ccccc2)cc1	107.5*	1.1	-2.2	101.7*	-17.6	37.8*	43.3*
COc1ccc(NC(=O)N(C)C[C@@H]2OCCCC[C@@H](C)Oc3ccc(NS(=O)(=O)c4ccc(OC)cc4)cc3C(=O)N([C@H](C)CO)C[C@H]2C)cc1	21.5	.	-0.6	.	.	.	.
Cc1ccc(S(=O)(=O)Nc2ccc3c(c2)C(=O)N([C@@H](C)CO)C[C@@H](C)[C@H](CN(C)S(=O)(=O)c2cccs2)OCCCC[C@@H](C)O3)cc1	.	.	-1.6	.	.	.	.
C[C@H]1CN([C@@H](C)CO)S(=O)(=O)c2ccc(-c3ccncc3)cc2O[C@H]1CN(C)Cc1cncnc1	104.2*	0.2	-0.8	99.9*	77.3	?	34.1*
Cc1ccc(-c2ccc3c(c2)O[C@@H](CN(C)Cc2cccnc2)[C@H](C)CN([C@@H](C)CO)S3(=O)=O)cc1	117.0*	.	-1.8	97.7*	96.3*	50.5*	99.5*
CC(C)c1ccc(NC(=O)C[C@H]2CC[C@H]3[C@@H](COc4ccc(NC(=O)Nc5ccc(F)c(F)c5)cc4C(=O)N3C)O2)cc1	99.8*	.	.	103.0*	77.9	21.1	?
O=C(Nc1ccccc1C(=O)NCCN1CCOCC1)c1cccc([N+](=O)[O-])c1	.	0.2	.	.	.	.	.
CO[C@H]1CN(C)C(=O)c2ccc(NC(=O)Nc3c(C)noc3C)cc2OC[C@@H](C)N(C)C[C@H]1C	29.7	0.0	1.1	.	.	.	.
Cc1ccc(S(=O)(=O)N(C)C[C@@H]2OCCCC[C@H](C)Oc3ccc(NS(=O)(=O)c4cccs4)cc3C(=O)N([C@@H](C)CO)C[C@H]2C)cc1	106.0*	-12.0	1.0	?	7.8	2.6	24.2
O=S(=O)(c1ccccc1)N1C[C@@H]2[C@H](c3ccccc31)[C@H](CO)N2Cc1ccc2c(c1)OCO2	110.5*	.	-5.5	105.4*	61.2	24.0	13.4
CCc1cnc(N2[C@H](CO)[C@H](c3ccccc3)[C@@H]2C#N)s1	-7.6	.	-0.2	.	.	.	.
C[C@@H]1CN([C@H](C)CO)S(=O)(=O)c2ccc(-c3ccc(F)cc3)cc2O[C@@H]1CN(C)C(=O)Nc1ccc(F)cc1	120.1*	3.3	-1.3	106.9*	66.2	6.6	48.7*
O=C(CN1CCOCC1)N1CC[C@@H]2[C@H]1c1cc(-c3ccccc3)ccc1N[C@@H]2CO	?	.	0.3	98.3*	14.3	-17.1	4.8
NC(=S)Nc1ccccc1OC(F)(F)F	.	1.5	.	.	.	.	.
OC[C@@H]1[C@H](c2ccc(/C=C/c3ccccc3)cc2)[C@@H]2CN(Cc3cccnc3)CCCCN12	105.4*	.	-1.9	110.7*	87.8	41.1*	103.3*
C[C@H](O)C#Cc1ccc2c(c1)O[C@H](CN(C)Cc1ccc(-c3ccccc3)cc1)[C@H](C)CN([C@@H](C)CO)S2(=O)=O	108.6*	.	-1.3	98.5*	100.6*	47.3*	104.4*
SMILES	T cruzi growth-1	IDH1 mut inh	KDM4C inh	T cruzi growth-2	T cruzi growth-3	NIH3T3 tox	3T3 cytotox 2
C[C@@H]1CCCCO[C@@H](CN(C)Cc2ccncc2)[C@H](C)CN([C@H](C)CO)C(=O)c2cc(NS(=O)(=O)c3ccccc3)ccc2O1	66.0	10.4	0.8	.	.	.	.
C[C@@H]1CN([C@H](C)CO)S(=O)(=O)c2ccc(C#CC(C)(C)O)cc2O[C@@H]1CN(C)C(=O)C1CCC1	-54.7	.	0.9	.	.	.	.
CN1C(=O)c2cc(NC(=O)c3cccc(F)c3)ccc2OC[C@H]2O[C@H](CC(=O)N3CCc4ccccc4C3)CC[C@@H]21	42.0	.	0.4	.	.	.	.
OC[C@@H]1[C@H](c2ccc(-c3cccc(F)c3)cc2)[C@@H]2CN(Cc3cncnc3)CCCCN12	123.1*	.	0.1	102.5*	68.3	-4.4	9.2
CCOC(=O)CSc1nc(N)c2c3c(sc2n1)COC(C)(C)C3	.	-0.3	.	.	.	.	.
CCCC(=O)Nc1ccc2c(c1)C(=O)N(C)[C@@H]1CC[C@H](CC(=O)NCc3ccccc3F)O[C@@H]1CO2	-12.1	.	0.0	.	.	.	.
Cc1noc(C)c1NC(=O)N(C)C[C@@H]1OCCCC[C@@H](C)Oc2ccc(NC(=O)NC(C)C)cc2C(=O)N([C@H](C)CO)C[C@@H]1C	.	.	18.4	.	.	.	.
O=C(c1ccc(F)cc1)N1CCCCN2[C@H](CO)[C@@H](c3ccc(-c4ccccc4)cc3)[C@@H]2C1	87.8	.	-1.9	.	.	.	.
